Experimental data taken from ChEMBL document CHEMBL1140335, “"Reversine" and its 2-substituted adenine derivatives as potent and selective A3 adenosine receptor antagonists” (J Med Chem, 2005).

Target: T1, Adenosine receptor A1 (Homo sapiens, UniProt P30542)
T1 sequence (P30542 whole entry): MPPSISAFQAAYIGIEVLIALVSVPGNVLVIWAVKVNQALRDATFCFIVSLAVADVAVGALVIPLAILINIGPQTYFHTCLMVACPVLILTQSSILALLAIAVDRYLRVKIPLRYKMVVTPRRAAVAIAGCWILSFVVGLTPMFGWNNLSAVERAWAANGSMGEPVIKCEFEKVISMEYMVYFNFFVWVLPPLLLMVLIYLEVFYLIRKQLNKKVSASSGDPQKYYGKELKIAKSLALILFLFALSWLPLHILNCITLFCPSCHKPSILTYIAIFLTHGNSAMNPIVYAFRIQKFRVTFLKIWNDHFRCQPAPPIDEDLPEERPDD
Assay: Percent inhibition of [3H]-DPCPX binding to human adenosine A1 receptor expressed in CHO cells at 10 uM
Format: cell-based
Summary of the method: (§1)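 Test ligand at a single 10 μM was run against 0.5 nM [3H]DPCPX on membranes (20 μg protein) from CHO cells stably expressing human A1 receptor, in 50 mM Tris-HCl, pH 7.4, for 60 min at 25°C. Nonspecific binding was defined with 10 μM NECA. Filtration was on GF/B, with scintillation counting. Results are percent displacement of radioligand.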

Question: With `c1ccc(Nc2nc3ncnc-3c(NC3CCCCCCC3)[nH]2)cc1` as the compound, how does the Ki read?
Answer: Its Ki is 4.47 µM.

Target: T1, Adenosine receptor A1
Assay: (§2) Percent inhibition of [3H]DPCPX binding to human adenosine A1 receptor expressed in CHO cells at 10 uM
Format: cell-based
Summary of the method: as §1

Question: For `c1ccc(CCNc2nc(NC3CCCCC3)c3[nH]cnc3n2)cc1`, which Ki is on record?
Answer: Its Ki is 3170 nM.

Question: Which Ki does the source give for `c1ccc(Nc2nc3ncnc-3c(NC3CCCCC3)[nH]2)cc1` here?
Answer: Its Ki is 2730 nM.

Target: T2, Adenosine receptor A2a (Homo sapiens, UniProt P29274)
Assay: Percent inhibition of […] binding to human adenosine A2A receptor expressed in CHO cells at 10 uM
Format: cell-based

T2 sequence (P29274 whole entry): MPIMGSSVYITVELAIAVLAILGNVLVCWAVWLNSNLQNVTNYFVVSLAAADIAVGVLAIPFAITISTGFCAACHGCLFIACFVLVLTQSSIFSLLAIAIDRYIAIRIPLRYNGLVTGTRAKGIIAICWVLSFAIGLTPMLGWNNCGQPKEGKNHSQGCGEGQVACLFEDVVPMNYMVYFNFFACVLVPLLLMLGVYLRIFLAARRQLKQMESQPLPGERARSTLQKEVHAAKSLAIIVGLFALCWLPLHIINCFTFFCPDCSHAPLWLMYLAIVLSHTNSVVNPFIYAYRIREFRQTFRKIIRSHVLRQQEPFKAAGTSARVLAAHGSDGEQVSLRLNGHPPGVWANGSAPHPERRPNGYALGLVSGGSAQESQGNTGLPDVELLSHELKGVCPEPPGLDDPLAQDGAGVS

Question: How did the inhibition turn out when `c1ccc(CCNc2nc(NC3CCCCC3)c3[nH]cnc3n2)cc1` was run?
Answer: Its inhibition is 46%.

Question: For `c1nc2c(NC3CCCCC3)nc(Nc3ccc(N4CCCCC4)cc3)nc2[nH]1`, which inhibition is on record?
Answer: Its inhibition is 50%.

Target: T2, Adenosine receptor A2a
Assay: not given
Format: cell-based, CHO

Question: Which Ki does the source give for `CN(C)c1ccc(Nc2nc(NC3CCCCC3)c3[nH]cnc3n2)cc1` here?
Answer: The Ki was 6100 nM.

Question: With `c1ccc(Nc2nc(NC3CCCCCC3)c3[nH]cnc3n2)cc1` as the compound, how does the Ki read?
Answer: The Ki was 4120 nM.

Question: How did the Ki turn out when `c1ccc(Nc2nc3ncnc-3c(NC3CCCCC3)[nH]2)cc1` was run?
Answer: Its Ki is 1700 nM.

Question: With `c1nc2nc(Nc3ccc(N4CCOCC4)cc3)nc(NC3CCCCC3)c2[nH]1` [REVERSINE] as the compound, how does the Ki read?
Answer: The Ki was greater than 10000 nM.

Question: `Cn1cnc2c(NC3CCCCCC3)nc(Nc3ccccc3)nc21` was tested. Which Ki did it give?
Answer: The Ki was 2950 nM.

Question: For `Cn1cnc2c(NC3CCCCC3)nc(Nc3ccccc3)nc21`, which Ki is on record?
Answer: The Ki was 1200 nM.

Target: T3, Adenosine receptor A3 (Homo sapiens, UniProt P0DMS8)
T3 sequence (P0DMS8 whole entry): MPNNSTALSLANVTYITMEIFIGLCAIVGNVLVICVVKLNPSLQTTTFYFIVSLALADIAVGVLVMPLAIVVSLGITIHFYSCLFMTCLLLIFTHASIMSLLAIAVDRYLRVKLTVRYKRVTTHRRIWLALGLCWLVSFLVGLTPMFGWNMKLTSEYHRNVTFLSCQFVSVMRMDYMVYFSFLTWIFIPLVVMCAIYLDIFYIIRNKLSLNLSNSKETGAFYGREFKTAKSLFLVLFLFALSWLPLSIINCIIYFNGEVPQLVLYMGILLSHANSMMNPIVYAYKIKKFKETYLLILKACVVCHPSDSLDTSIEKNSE
Assay: biochemical
Format: cell-based, CHO

Question: How did the Ki turn out when `CN(C)c1ccc(Nc2nc(NC3CCCCC3)c3[nH]cnc3n2)cc1` was run?
Answer: Its Ki is 70 nM.

Question: With `c1nc2nc(Nc3ccc(N4CCOCC4)cc3)[nH]c(NC3CCCCCCC3)c-2n1` as the compound, how does the Ki read?
Answer: The Ki was 2770 nM.

Question: For `c1ccc(Nc2nc(NC3CCCCCC3)c3[nH]cnc3n2)cc1`, which Ki is on record?
Answer: Its Ki is 42 nM.

Question: How did the Ki turn out when `c1ccc(CCNc2nc(NC3CCCCC3)c3[nH]cnc3n2)cc1` was run?
Answer: Its Ki is 1460 nM.

Question: For `c1ccc(Nc2nc3ncnc-3c(NC3CCCCC3)[nH]2)cc1`, which Ki is on record?
Answer: Its Ki is 51 nM.

Question: With `c1nc2nc(Nc3ccc(N4CCOCC4)cc3)nc(NC3CCCCC3)c2[nH]1` [REVERSINE] as the compound, how does the Ki read?
Answer: The Ki was 660 nM.

Question: Which Ki does the source give for `c1ccc(Sc2nc3ncnc-3c(NC3CCCCC3)[nH]2)cc1` here?
Answer: The Ki was 134 nM.

Question: `Cn1cnc2c(NC3CCCCCC3)nc(Nc3ccccc3)nc21` was tested. Which Ki did it give?
Answer: Its Ki is 960 nM.

Question: For `c1nc2nc(Nc3ccc(N4CCOCC4)cc3)nc(NC3CC3)c2[nH]1`, which Ki is on record?
Answer: Its Ki is 1870 nM.

Question: For `c1ccc(CNc2nc(NC3CCCCC3)c3[nH]cnc3n2)cc1`, which Ki is on record?
Answer: Its Ki is 920 nM.

Question: `c1nc2nc(Nc3ccc(N4CCOCC4)cc3)[nH]c(NC3CCCCCC3)c-2n1` was tested. Which Ki did it give?
Answer: The Ki was 420 nM.

Question: `c1ccc(Oc2nc(NC3CC4CCC3C4)c3nc[nH]c3n2)cc1` (configuration not stated) was tested. Which Ki did it give?
Answer: Its Ki is 74 nM.

Question: Which Ki does the source give for `c1ccc(-c2ccc(Nc3nc4ncnc-4c(NC4CCCCC4)[nH]3)cc2)cc1` here?
Answer: Its Ki is 5400 nM.

Question: For `c1nc2nc(Nc3ccc(N4CCOCC4)cc3)[nH]c(NC3CCCC3)c-2n1`, which Ki is on record?
Answer: The Ki was 1390 nM.

Question: How did the Ki turn out when `c1ccc(Nc2nc3ncnc-3c(NC3CCCCCCC3)[nH]2)cc1` was run?
Answer: Its Ki is 340 nM.

Question: Which Ki does the source give for `CCNc1[nH]c(Nc2ccc(N3CCOCC3)cc2)nc2ncnc1-2` here?
Answer: The Ki was 1530 nM.

Question: With `c1nc2nc(Nc3ccc(N4CCOCC4)cc3)nc(NC3CC4CCC3C4)c2[nH]1` (configuration not stated) as the compound, how does the Ki read?
Answer: The Ki was 122 nM.

Question: `CCNc1nc(NC2CCCCC2)c2[nH]cnc2n1` was tested. Which Ki did it give?
Answer: The Ki was 1120 nM.

Question: For `c1nc2nc(Nc3ccc(N4CCOCC4)cc3)[nH]c(NC3CCC3)c-2n1`, which Ki is on record?
Answer: The Ki was 1810 nM.

Question: With `c1ccc2cc(Nc3nc(NC4CCCCC4)c4[nH]cnc4n3)ccc2c1` as the compound, how does the Ki read?
Answer: Its Ki is 2420 nM.

Question: With `c1nc2c(NC3CCCCC3)nc(Nc3ccc(N4CCCCC4)cc3)nc2[nH]1` as the compound, how does the Ki read?
Answer: Its Ki is 1570 nM.

Question: Which Ki does the source give for `Cn1cnc2c(NC3CCCCC3)nc(Nc3ccccc3)nc21` here?
Answer: Its Ki is 70 nM.

Target: T1, Adenosine receptor A1
Assay: not given
Format: cell-based, CHO

Question: How did the Ki turn out when `CN(C)c1ccc(Nc2nc(NC3CCCCC3)c3[nH]cnc3n2)cc1` was run?
Answer: The Ki was 3900 nM.

Question: Which Ki does the source give for `c1ccc(Nc2nc(NC3CCCCCC3)c3[nH]cnc3n2)cc1` here?
Answer: The Ki was 1720 nM.

Question: How did the Ki turn out when `c1nc2nc(Nc3ccc(N4CCOCC4)cc3)nc(NC3CCCCC3)c2[nH]1` [REVERSINE] was run?
Answer: Its Ki is greater than 10000 nM.

Question: How did the Ki turn out when `Cn1cnc2c(NC3CCCCCC3)nc(Nc3ccccc3)nc21` was run?
Answer: The Ki was 1940 nM.

Question: How did the Ki turn out when `c1ccc(Oc2nc(NC3CC4CCC3C4)c3nc[nH]c3n2)cc1` (configuration not stated) was run?
Answer: The Ki was 1470 nM.

Question: For `Cn1cnc2c(NC3CCCCC3)nc(Nc3ccccc3)nc21`, which Ki is on record?
Answer: Its Ki is 1880 nM.

Target: T4, Adenosine receptor A1 (Homo sapiens) (UniProt P30542)
T4 sequence (whole entry): T1 sequence (P30542 whole entry)
Assay: as §2
Format: cell-based
Summary of the method: as §1

Question: Which inhibition does the source give for `c1nc2nc(Nc3ccc(N4CCOCC4)cc3)[nH]c(NC3CCCCCCC3)c-2n1` here?
Answer: Its inhibition is 0%.

Question: How did the inhibition turn out when `c1nc2nc(Nc3ccc(N4CCOCC4)cc3)nc(NC3CC3)c2[nH]1` was run?
Answer: The inhibition was 22%.

Question: With `c1ccc(CNc2nc(NC3CCCCC3)c3[nH]cnc3n2)cc1` as the compound, how does the inhibition read?
Answer: Its inhibition is 42%.

Question: `c1nc2nc(Nc3ccc(N4CCOCC4)cc3)[nH]c(NC3CCCCCC3)c-2n1` was tested. Which inhibition did it give?
Answer: Its inhibition is 6%.

Question: Which inhibition does the source give for `c1ccc(-c2ccc(Nc3nc4ncnc-4c(NC4CCCCC4)[nH]3)cc2)cc1` here?
Answer: Its inhibition is 14%.

Question: How did the inhibition turn out when `c1nc2nc(Nc3ccc(N4CCOCC4)cc3)[nH]c(NC3CCCC3)c-2n1` was run?
Answer: The inhibition was 22%.

Question: Which inhibition does the source give for `CCNc1[nH]c(Nc2ccc(N3CCOCC3)cc2)nc2ncnc1-2` here?
Answer: Its inhibition is 23%.

Question: For `c1ccc2cc(Nc3nc4ncnc-4c(NC4CCCCC4)[nH]3)ccc2c1`, which inhibition is on record?
Answer: Its inhibition is 39%.

Question: `CCNc1nc(NC2CCCCC2)c2[nH]cnc2n1` was tested. Which inhibition did it give?
Answer: The inhibition was 51%.

Question: `c1nc2nc(Nc3ccc(N4CCOCC4)cc3)[nH]c(NC3CCC3)c-2n1` was tested. Which inhibition did it give?
Answer: Its inhibition is 29%.

Question: For `c1nc2c(NC3CCCCC3)nc(Nc3ccc(N4CCCCC4)cc3)nc2[nH]1`, which inhibition is on record?
Answer: Its inhibition is 16%.

Target: T2, Adenosine receptor A2a
Assay: Percent inhibition of [3H]-ZM241385 binding to human adenosine A2A receptor expressed in CHO cells at 10 uM

Question: For `c1nc2nc(Nc3ccc(N4CCOCC4)cc3)[nH]c(NC3CCCCCCC3)c-2n1`, which inhibition is on record?
Answer: Its inhibition is 17%.

Question: With `c1nc2nc(Nc3ccc(N4CCOCC4)cc3)nc(NC3CC3)c2[nH]1` as the compound, how does the inhibition read?
Answer: Its inhibition is 25%.

Question: How did the inhibition turn out when `c1ccc(CNc2nc(NC3CCCCC3)c3[nH]cnc3n2)cc1` was run?
Answer: Its inhibition is 34%.

Question: How did the inhibition turn out when `c1nc2nc(Nc3ccc(N4CCOCC4)cc3)[nH]c(NC3CCCCCC3)c-2n1` was run?
Answer: The inhibition was 38%.

Question: Which inhibition does the source give for `c1ccc(Oc2nc(NC3CC4CCC3C4)c3nc[nH]c3n2)cc1` (configuration not stated) here?
Answer: The inhibition was 25%.

Question: How did the inhibition turn out when `c1ccc(-c2ccc(Nc3nc4ncnc-4c(NC4CCCCC4)[nH]3)cc2)cc1` was run?
Answer: Its inhibition is 22%.

Question: How did the inhibition turn out when `c1nc2nc(Nc3ccc(N4CCOCC4)cc3)[nH]c(NC3CCCC3)c-2n1` was run?
Answer: Its inhibition is 20%.

Question: With `CCNc1[nH]c(Nc2ccc(N3CCOCC3)cc2)nc2ncnc1-2` as the compound, how does the inhibition read?
Answer: The inhibition was 16%.

Question: How did the inhibition turn out when `c1ccc2cc(Nc3nc4ncnc-4c(NC4CCCCC4)[nH]3)ccc2c1` was run?
Answer: Its inhibition is 52%.

Question: For `CCNc1nc(NC2CCCCC2)c2[nH]cnc2n1`, which inhibition is on record?
Answer: The inhibition was 42%.

Question: How did the inhibition turn out when `c1nc2nc(Nc3ccc(N4CCOCC4)cc3)[nH]c(NC3CCC3)c-2n1` was run?
Answer: The inhibition was 18%.

Target: T1, Adenosine receptor A1
Assay: Binding affinity for human adenosine A1 receptor
Summary of the method: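 Membranes from CHO cells stably expressing human A1 receptor (20 μg protein) were incubated with 0.5 nM [3H]DPCPX in 50 mM Tris-HCl, pH 7.4, for 60 min at 25°C. Nonspecific binding was defined with 10 μM NECA. Bound label was collected by GF/B filtration and counted by scintillation.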

Question: `CC(C)N(C)c1nc2c(NC3CC4CC3CC4O)ncnc2n1C` (configuration not stated) was tested. Which Ki did it give?
Answer: The Ki was 1.7 nM.
